Data reported in ChEMBL document CHEMBL3407428, “Synthesis, in vitro and in vivo antitumor activity of scopoletin-cinnamic acid hybrids” (Eur J Med Chem, 2015).

What was measured:
[1] = Cytotoxicity against human HCT116 cells assessed as growth inhibition at 10^-5 M after 72 hrs by MTT assay relative to control; type: functional; conditions: HCT-116, 72 h, read-out: GI
A549 [2] = test: Cytotoxicity against human A549 cells assessed as growth inhibition at 10^-5 M after 72 hrs by MTT assay relative to control; type: functional; conditions: A549, 72 h, read-out: GI
MCF7 = test: Cytotoxicity against human MCF7 cells assessed as growth inhibition at 10^-5 M after 72 hrs by MTT assay relative to control; type: functional; conditions: MCF7, 72 h, read-out: GI
MDA-MB-231 [3] = test: Cytotoxicity against human MDA-MB-231 cells assessed as growth inhibition after 72 hrs by MTT assay; type: functional, cell-based; conditions: MDA-MB-231, 72 h
How it was run: (§1)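 MTT viability assay. Cells were seeded at 5000 per well, incubated overnight, then exposed to compound at a range of concentrations for 72 h. MTT was added from a 5 mg/mL stock for 4 h, and absorbance was read at 570 nm. IC50 (50% viability inhibition) was calculated by the logit method. Each concentration was run at least three times.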

HeLa = test: Cytotoxicity against human HeLa cells assessed as growth inhibition at 10^-5 M after 72 hrs by MTT assay relative to control; type: functional; conditions: read-out: GI
[4] = Cytotoxicity against human HCT116 cells assessed as growth inhibition after 72 hrs by MTT assay; type: functional, cell-based; conditions: HCT-116, 72 h; how it was run: as §1
MDA-MB-231 [5] = test: Cytotoxicity against human MDA-MB-231 cells assessed as growth inhibition at 10^-5 M after 72 hrs by MTT assay relative to control; type: functional; conditions: MDA-MB-231, 72 h, read-out: GI
A549 [6] = test: Cytotoxicity against human A549 cells assessed as growth inhibition after 72 hrs by MTT assay; type: functional, cell-based; conditions: A549, 72 h; how it was run: as §1

COc1cc2cc(NC(=O)/C=C/c3ccc(F)cc3)c(=O)oc2cc1O gave an inhibition of growth at 10 µM [1] of 54.2%, an inhibition of growth at 10 µM (A549 [2]) of 85.6% and an inhibition of growth at 10 µM (MCF7) of 58.4%. It also gave an IC50 (MDA-MB-231 [3]) of 2350 nM, an inhibition of growth at 10 µM (HeLa) of 67.1% and an IC50 [4] of 5540 nM. The inhibition of growth at 10 µM (MDA-MB-231 [5]) was 69.2% and the IC50 (A549 [6]) was 612 nM.
Compound COc1cc(/C=C/C(=O)Oc2cc3oc(=O)ccc3cc2OC)ccc1OCc1ccccc1 has an inhibition of growth at 10 µM [1] of 4.36%, an inhibition of growth at 10 µM (A549 [2]) of 10.4% and an inhibition of growth at 10 µM (MCF7) of 9.91%. The inhibition of growth at 10 µM (HeLa) was 2.36% and the inhibition of growth at 10 µM (MDA-MB-231 [5]) was 1.39%.
In the case of COc1cc2ccc(=O)oc2cc1OC(=O)/C=C/c1ccc(Cl)cc1, the inhibition of growth at 10 µM [1] is reported as 21.1%, the inhibition of growth at 10 µM (A549 [2]) is reported as 2.73% and the inhibition of growth at 10 µM (MCF7) is reported as 22.8%. The inhibition of growth at 10 µM (HeLa) was 22.4% and the inhibition of growth at 10 µM (MDA-MB-231 [5]) was 20.3%.
In the case of COc1cc2cc(NC(=O)/C=C/c3cc(OC)c(OC)c(OC)c3)c(=O)oc2cc1O, the inhibition of growth at 10 µM [1] is reported as 7.11%, the inhibition of growth at 10 µM (A549 [2]) is reported as 4.87% and the inhibition of growth at 10 µM (MCF7) is reported as 18.3%. It also gave an inhibition of growth at 10 µM (HeLa) of 9.45% and an inhibition of growth at 10 µM (MDA-MB-231 [5]) of 12.9%.
COc1cc2ccc(=O)oc2cc1OC(=O)/C=C/c1ccc(C#N)cc1 showed an inhibition of growth at 10 µM [1] of 13.6%, an inhibition of growth at 10 µM (A549 [2]) of 17.9% and an inhibition of growth at 10 µM (MCF7) of 10.5%. It also gave an inhibition of growth at 10 µM (HeLa) of 13.2% and an inhibition of growth at 10 µM (MDA-MB-231 [5]) of 14.3%.
COc1cc2ccc(=O)oc2cc1OC(=O)/C=C/c1ccccc1 showed an inhibition of growth at 10 µM [1] of 12.2%, an inhibition of growth at 10 µM (A549 [2]) of 19.4% and an inhibition of growth at 10 µM (MCF7) of 3.65%. It also gave an inhibition of growth at 10 µM (HeLa) of 19.4% and an inhibition of growth at 10 µM (MDA-MB-231 [5]) of 10.1%.
COc1ccc(/C=C/C(=O)Nc2cc3cc(OC)c(O)cc3oc2=O)cc1 gave an inhibition of growth at 10 µM [1] of 75.7%, an inhibition of growth at 10 µM (A549 [2]) of 88.6% and an inhibition of growth at 10 µM (MCF7) of 44.8%. The IC50 (MDA-MB-231 [3]) was 578 nM, the inhibition of growth at 10 µM (HeLa) was 60.9% and the IC50 [4] was 505 nM. It also gave an inhibition of growth at 10 µM (MDA-MB-231 [5]) of 61.4% and an IC50 (A549 [6]) of 649 nM.
COc1cc2cc(NC(=O)/C=C/c3ccccc3)c(=O)oc2cc1O gave an inhibition of growth at 10 µM [1] of 60.3%, an inhibition of growth at 10 µM (A549 [2]) of 65.7% and an inhibition of growth at 10 µM (MCF7) of 6.06%. It also gave an IC50 (MDA-MB-231 [3]) of 369 nM, an inhibition of growth at 10 µM (HeLa) of 58.3% and an IC50 [4] of 1150 nM. For the same compound, the inhibition of growth at 10 µM (MDA-MB-231 [5]) was 44.5% and the IC50 (A549 [6]) was 2180 nM.
